Assay results from ChEMBL document CHEMBL4017501, “Paralog Specificity Determines Subcellular Distribution, Action Mechanism, and Anticancer Activity of TRAP1 Inhibitors” (J Med Chem, 2017).
Calls of active or inactive are those of the source. No cut-off for these calls is given here.

Experiments:
[1] = target: T1, Heat shock protein 75 kDa, mitochondrial (Homo sapiens) (UniProt Q12931); experiment: Inhibition of TRAP1 in human HeLa cells assessed as induction of mitochondrial ROS production after 6 hrs by Mito-Sox staining based flow cytometry; format: cell-based
T1 sequence (whole entry): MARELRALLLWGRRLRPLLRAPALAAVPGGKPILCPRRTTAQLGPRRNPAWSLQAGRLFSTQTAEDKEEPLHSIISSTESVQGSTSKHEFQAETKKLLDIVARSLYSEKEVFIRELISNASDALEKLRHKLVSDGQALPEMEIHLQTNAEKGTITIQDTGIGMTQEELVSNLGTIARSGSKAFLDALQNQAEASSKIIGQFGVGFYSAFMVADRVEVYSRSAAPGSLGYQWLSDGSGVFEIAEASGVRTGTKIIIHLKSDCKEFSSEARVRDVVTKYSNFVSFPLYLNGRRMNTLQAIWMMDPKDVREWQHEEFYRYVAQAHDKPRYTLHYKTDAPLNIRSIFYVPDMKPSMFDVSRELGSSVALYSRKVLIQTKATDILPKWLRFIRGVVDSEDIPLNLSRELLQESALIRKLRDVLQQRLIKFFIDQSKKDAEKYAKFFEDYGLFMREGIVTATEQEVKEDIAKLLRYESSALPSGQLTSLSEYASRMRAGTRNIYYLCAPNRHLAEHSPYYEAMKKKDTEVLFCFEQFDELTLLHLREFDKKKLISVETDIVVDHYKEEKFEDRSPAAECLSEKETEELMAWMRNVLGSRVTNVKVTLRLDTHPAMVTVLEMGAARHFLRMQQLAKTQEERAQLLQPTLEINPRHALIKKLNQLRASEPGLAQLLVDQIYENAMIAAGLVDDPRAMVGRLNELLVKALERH
Summary of the method: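 HeLa cells given drug for 6 h, then stained with 200 nM Mito-SOX Red for 20 min at 37 °C. Cells washed with PBS, trypsinized, resuspended and analysed by flow cytometry for mitochondrial superoxide.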

[2] = target: T1, Heat shock protein 75 kDa, mitochondrial (Homo sapiens); experiment: Inhibition of TRAP1 in human HeLa cells assessed as cytochrome c release at 20 uM after 4 hrs by Western blot method; format: cell-based
Summary of the method: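 HeLa cells treated at 20 μM for 4 h. Mitochondrial fractionation performed; cytoplasmic fraction probed for cytochrome c by Western blot.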

[3] = target: T2, Heat shock protein 75 kDa, mitochondrial (Homo sapiens, UniProt Q12931); experiment: Inhibition of FITC3-labeled PU-H71 binding to recombinant human N-terminal His6-tagged TRAP1 (60 to 561 residues) expressed in Escherichia coli BL21(DE3) after 24 hrs by fluorescence polarization assay
T2 sequence (Q12931 whole entry): T1 sequence (whole entry)
Summary of the method: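 Recombinant TRAP1 (100 nM) incubated with 10 nM 1-FITC3 probe and varying inhibitor concentrations for 24 h at 4 °C. Buffer: PBS-type salts with 1 mM DTT, 2 mM MgCl2, 0.1 mg/mL BSA, 0.05% NP40, pH 7.3. Polarization (mP) scaled to maximum and minimum values; mean ± SEM of two independent experiments.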

[4] = target: Heat shock protein HSP 90-alpha (Homo sapiens, UniProt P07900); experiment: Inhibition of FITC3-labeled PU-H71 binding to recombinant HSP90alpha (unknown origin) after 24 hrs by fluorescence polarization assay
Heat shock protein HSP90 [5] = target: T3, Heat shock protein HSP90 (Homo sapiens, UniProt P07900+P08238); experiment: Inhibition of HSP90 in human HeLa cells assessed as induction of HSP70 protein expression at 10 uM after 6 hrs by Western blot method; format: cell-based
Heat shock protein HSP90 [6] = target: T3, Heat shock protein HSP90; experiment: Inhibition of HSP90 in human PC3 cells assessed as induction of HSP70 protein expression at 10 uM after 6 hrs by Western blot method; format: cell-based
[7] = Cytotoxicity against human corneal cells assessed as reduction in cell viability at 5 to 20 uM after 24 hrs by MTT assay; format: cell-based
Summary of the method: (§1)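 Corneal cells kept in corneal medium; hepatocytes isolated from 8-week-old BALB/c mice and kept in M199/EBSS with 10% FBS. Cells given a range of drug concentrations for 24 h. MTT absorbance read at 595 nm and normalized to DMSO; two independent experiments in duplicate, mean ± SEM.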

Hepatocyte = experiment: Cytotoxicity against mouse primary hepatocytes assessed as reduction in cell viability at 5 to 20 uM after 24 hrs by MTT assay; format: cell-based; summary of the method: as §1

## COc1c(C)cnc(Cn2cnc3c(Cl)nc(N)nc32)c1C
[1]
  inhibition: inactive
[2]
  inhibition: inactive

## Nc1nc(Cl)c2cc(C(=O)O)n(Cc3ccc4c(c3)OCO4)c2n1
[3]
  IC50: 8.43 µM
[4]
  IC50: > 10 µM

## CO[C@H]1/C=C\C=C(/C)C(=O)NC2=CC(=O)C(NCCN(C)C)=C(C[C@@H](C)C[C@H](OC)[C@H](O)[C@@H](C)/C=C(\C)[C@@H]1OC(N)=O)C2=O [ALVESPIMYCIN]
Heat shock protein HSP90 [5]
  inhibition (INH): Active
Heat shock protein HSP90 [6]
  inhibition (INH): Active
[7]
  Activity: Toxic
Hepatocyte
  Activity: Toxic

## Nc1nc(Cl)c2cnn(Cc3ccc4c(c3)OCO4)c2n1
[3]
  IC50: 6.34 µM
[4]
  IC50: 8.93 µM
